In the library only some 2.9% were active in any assay of this set; here they are far more common.
OX1R antag-1: antagonists of human orexin 1 receptor (OX1R) | OX1R-expressing cells, FRET antagonist read-out | 330,000 tested, 1.8% active | inhibition, % at 6.6 µM | Orexin/Hypocretin receptor type 1 (Homo sapiens), O43613 | AID 485270, 2010; in the data active = inhibition mostly above about 38%, no sharp cut-off; inactive = mostly below about 40%;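 note: 0% = agonist challenge alone and 100% = reference antagonist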
Target sequence (O43613 whole entry, looked up): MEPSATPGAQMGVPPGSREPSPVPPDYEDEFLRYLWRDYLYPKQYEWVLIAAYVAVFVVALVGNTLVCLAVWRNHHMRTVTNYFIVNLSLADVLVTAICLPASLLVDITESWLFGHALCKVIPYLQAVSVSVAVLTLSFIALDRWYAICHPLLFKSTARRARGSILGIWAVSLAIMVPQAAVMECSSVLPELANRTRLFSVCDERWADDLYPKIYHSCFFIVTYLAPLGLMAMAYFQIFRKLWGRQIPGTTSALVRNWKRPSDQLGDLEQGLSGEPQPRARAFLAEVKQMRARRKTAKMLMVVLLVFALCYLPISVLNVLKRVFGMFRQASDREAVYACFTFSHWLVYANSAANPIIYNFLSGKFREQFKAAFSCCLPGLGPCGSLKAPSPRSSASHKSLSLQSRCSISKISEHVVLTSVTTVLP
M1 PAM parental: nonselective calcium activators in parental CHO-K1 cells, primary screen, counter-screen for M1 PAM project, cell-based, Fluo-8 calcium fluorescence, full deck, 1536-well | AID 602247, 2012 | 360,000 tested, 0.02% active | activation, % at 3 µM | ATP EC20; 0% at ATP EC20, 100% at ATP max;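 active = activation above the run cutoff, the mean activation of all test compounds plus 3 SD, cut at about 40% in these data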;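 note: peak over basal fluorescence ratio in a 140 s read after ATP addition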
OX1R antag-2: OX1R (HCRTR1) antagonists, primary screen, fluorescence, CHO/OX1R cells, Fluo-8 calcium, orexin A; Orexin/Hypocretin receptor type 1 (Homo sapiens), O43613; Fluo-8 calcium fluorescence; inhibition, % at 5 µM; 330,000 tested, 0.43% active;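 active = inhibition above its plate's threshold, mean inhibition of all tested compounds on the plate plus 3 SD, cut at about 37% in these data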;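 note: 0% = orexin A challenge wells and 100% = SB-334867-A antagonist wells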
M1 ag parental: counter-screen for M1 agonists: effect in parental CHO-K1 cells; Fluo-8 calcium fluorescence; scaled to maximal ATP response, vehicle zero; activation, % at 3 µM; 360,000 tested, 0.48% active; AID 602248, 2012; in the data active = activation above about 15%;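 note: untransfected CHO-K1 host cells lacking M1 receptor as counterscreen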
CHO-K1 Ca antag: counter-screen for M1 antagonists: effect in parental CHO-K1 cells | ATP-induced calcium, Fluo-8 fluorescence | inhibition, % at 3 µM | 360,000 tested, 0.6% active;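 active = inhibition above a per-plate cutoff, the plate's mean sample inhibition plus 3 SD, cut at about 24% in these data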;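 note: 0% = DMSO plus EC80 ATP and 100% = DMSO alone without ATP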
CHO parental Ca: ATP-evoked calcium signal inhibitors, parental CHO, primary screen, counter-screen for OX1R antagonist project, cell-based, fluorescence, Fluo-8 calcium dye; parental CHO-K1, ATP-induced calcium, Fluo-8 fluorescence; inhibition, % at 5.6 µM; 330,000 tested, 0.63% active; AID 463079, 2010;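 active = inhibition above that plate's mean sample inhibition plus 3 SD, cut at about 26% in these data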;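 note: 0% = ATP-challenged DMSO wells and 100% = DMSO wells without ATP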
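Test system: untransfected parental CHO cell line. Compound: one dose, 5.6 µM nominal. Detection: intracellular calcium via Fluo-8 no-wash fluorescent dye. Measure: % inhibition. Benchmarks: ATP-challenged DMSO wells low, unchallenged DMSO wells high.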
Active calls of the source: *; x = no result given.

SMILES	OX1R antag-1	M1 PAM parental	OX1R antag-2	M1 ag parental	CHO-K1 Ca antag	CHO parental Ca
CC(C)CNC(=S)N1CCN(c2nc(-c3ccc(Cl)cc3)cs2)CC1	34	12	-1	7	16	39*
COc1ccccc1NC(=O)C(C)OC(=O)/C(=C/c1ccccc1)NC(C)=O (centres undefined)	13	3	-11	1	-11	-7
Cc1ccc(S(=O)(=O)Nc2ccc3nc(N)sc3c2)cc1	19	-4	32	5	13	34*
O=C1c2cccc3cccc(c23)C(=O)N1c1cccnc1	48*	24	-16	0	-25	-15
O=C(CSc1n[nH]c(=O)[nH]c1=O)c1cccc([N+](=O)[O-])c1	48*	24	-8	0	-8	2
CC(=O)Nc1ccc(S(=O)(=O)N(C)Cc2ccccc2)cc1	20	2	-1	0	9	0
COc1cc(/C=C(\C#N)c2nc3ccccc3s2)ccc1OCC(=O)Nc1ccccc1	12	19	43	3	-7	46*
Cc1ccc(NS(=O)(=O)c2ccc(C(=O)NCc3ccccn3)cc2)cc1	2	0	21	19*	-4	0
COc1ccc(CCNC(=O)CNS(=O)(=O)c2ccc(Cl)cc2)cc1	10	-22	-30	8	24*	-12
COC(=O)c1ccc(Cn2c(C)c(C(=O)Nc3cccc(Oc4ccccc4)c3)sc2=O)o1	x	1	x	5	13	x
COc1ccc2oc(=O)c(C(=O)NCC3CCCO3)cc2c1 (centres undefined)	61*	12	-10	7	4	-10
CCOC(=O)c1ccc(N=C2SC(C(=O)NC)CC(=O)N2Cc2ccc(F)cc2)cc1 (centres undefined)	15	3	-4	1	-10	-1
O=[N+]([O-])c1cc(-c2ncccn2)cs1	51*	5	4	-1	1	-1
C=CCn1c(SCC(N)=O)nnc1-c1cccc(Br)c1	10	7	-5	-1	8	-15
CCOCCCNC(=O)c1[nH]c(C)c(C(C)=O)c1C	10	-5	7	0	24*	-5
CCCn1c2c(c(=N)c3c1CCC3)CCC2	7	11	-14	0	-1	-4
C#CCN(C[C@H]1[C@H](OC(=O)Nc2c(C)noc2C)[C@H](OC(=O)Nc2c(C)noc2C)C[C@@H](C(=O)OC)[C@H]1C(=O)OC)S(=O)(=O)c1ccc(C)cc1	x	1	x	0	-5	x
COc1ccc(OC)c(NC(=O)CSc2ncnc3c2cnn3-c2ccccc2Cl)c1	45	-14	52*	7	11	53*
COc1ccc2[nH]c(=O)c(CNc3cccc(C)c3)cc2c1	48*	22	-14	4	-4	-17
Cc1c(NC(=O)c2cc(-c3ccc(Cl)cc3)on2)c(=O)n(-c2ccccc2)n1C	3	4	-38	1	4	-11
CN(Cc1nc(-c2ccc(Cl)cc2)no1)C(=O)c1ccc2c(c1)OCO2	26	0	-18	6	5	20
O=C1NC(=O)C(=Cc2ccccc2[N+](=O)[O-])S1	x	6	x	1	-9	x
O=C(Cn1c(C(F)(F)F)nc2ccccc21)N/N=C/c1ccco1	17	10	-25	17*	11	4
Cc1ccccc1OCc1occc1C(=O)Nc1cccc(-n2cnnn2)c1	4	4	-4	4	-6	-2
CCC(=O)Nc1ccc(NC(=O)CSc2nnnn2-c2ccc3c(c2)OCCO3)cc1	2	8	-4	0	1	4
SMILES	OX1R antag-1	M1 PAM parental	OX1R antag-2	M1 ag parental	CHO-K1 Ca antag	CHO parental Ca
CCCCNC(=O)C1(C)CCC(=O)N1CCOC (centres undefined)	x	-8	x	0	33*	x
CCOc1ccc(NC(=O)CC(=O)Nc2ccc(OCC)cc2)cc1	1	3	4	1	-14	4
COc1ccc([C@@H]2CC=C(C(=O)O)[C@H](c3cccc(Cl)c3)N2S(=O)(=O)c2ccc(Cl)cc2)cc1	62*	9	8	0	-11	-13
CCn1cc(/C=N/N=C2\CCC3C4CCc5cc(O)ccc5C4CC[C@]23C)c(C)n1 (some centres undefined)	53	22	30	3	-13	38*
COc1ccccc1S(=O)(=O)N(C)C[C@@H]1Oc2cc(C#CCC(C)C)ccc2S(=O)(=O)N([C@H](C)CO)C[C@@H]1C	x	-11	x	0	34*	x
CC(=O)/C(C#N)=C1\NC(=O)C(Cc2ccccc2C)S1 (centres undefined)	18	7	-15	2	4	-12
Cc1cccc(C(=O)NC(C(=O)Nc2ccc(S(=O)(=O)Nc3nccs3)cc2)C(C)C)c1 (centres undefined)	x	-13	x	0	-3	x
CN(CC(=O)Nc1ccccc1C(F)(F)F)C(=O)CSc1nnc(-c2ccncc2)n1C	7	16	-17	1	-17	7
COCCCn1c(=NC(C)=O)c(C#N)cc2c(=O)n3cccc(C)c3nc21	23	15	-4	1	-3	-22
O=C(CN1CCOCC1)NNC(=O)c1ccc([N+](=O)[O-])cc1	43*	8	-3	2	-10	-1
C[C@@H]1CN([C@H](C)CO)C(=O)CCCn2cc(nn2)CO[C@H]1CN(C)S(=O)(=O)c1ccc(F)cc1	x	7	x	0	26*	x
O=C(N/N=C/c1ccc(Cl)c([N+](=O)[O-])c1)C1CC1	59*	4	8	0	1	1
COc1ccc(/C=C(\NC(=O)/C=C/c2ccco2)C(=O)NCCc2nc3ccccc3[nH]2)cc1	36	5	-17	1	6	-25
Cc1ccc(S(=O)(=O)N2CCCCC2)c2nsnc12	27	7	-24	0	-15	-6
O=C(NCCCN1CCOCC1)/C(=C/c1cccnc1)NC(=O)c1ccccc1	17	8	-17	0	-2	-10
CC(=O)Nc1cccc(-c2csc(Nc3ccccn3)n2)c1	61*	7	-10	4	0	-12
Cc1sc2ncnc(NCC3COc4ccccc4O3)c2c1C (centres undefined)	45	-5	29	10	27*	62*
COc1ccccc1N1CCN(CCCNC(=O)C2CCCN(c3ncnc4c3nc3n4CCCCC3)C2)CC1 (centres undefined)	16	5	-36	2	-18	3
